Screening data (PubChem BioAssay)
CHO parental Ca = ATP-evoked calcium signal inhibitors, parental CHO, primary screen, counter-screen for OX1R antagonist project, cell-based, fluorescence, Fluo-8 calcium dye. 330,000 compounds, 0.63% hits. parental CHO-K1, ATP-induced calcium, Fluo-8 fluorescence. inhibition, % at 5.6 µM;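 active = inhibition above that plate's mean sample inhibition plus 3 SD, cut at about 26% in these data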;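 note: 0% = ATP-challenged DMSO wells and 100% = DMSO wells without ATP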
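material = parental CHO cells | also added = ATP as calcium-mobilizing challenge | dosing = single point at 5.6 µM | detection = intracellular calcium via Fluo-8 no-wash fluorescent dye | read-out = % inhibition | benchmarks = low control ATP plus DMSO, high control DMSO only | repeats = one well per compound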
TAAR1 antag = human TAAR1 antagonists, primary screen, Fluo-8 calcium fluorescence, CHO RD-HGA16 cells. Trace amine-associated receptor 1 (Homo sapiens), Q96RJ0. antagonist. inhibition, % at 3 µM. 360,000 compounds, 1.5% hits. AID 624466, 2012;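 active = inhibition above a per-plate cutoff, the mean inhibition of test compounds on that plate plus 3 SD, cut at about 49% in these data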;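 note: 0% = DMSO plus EC80 beta-PEA response and 100% = DMSO alone without agonist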
Target sequence (Q96RJ0 whole entry, looked up): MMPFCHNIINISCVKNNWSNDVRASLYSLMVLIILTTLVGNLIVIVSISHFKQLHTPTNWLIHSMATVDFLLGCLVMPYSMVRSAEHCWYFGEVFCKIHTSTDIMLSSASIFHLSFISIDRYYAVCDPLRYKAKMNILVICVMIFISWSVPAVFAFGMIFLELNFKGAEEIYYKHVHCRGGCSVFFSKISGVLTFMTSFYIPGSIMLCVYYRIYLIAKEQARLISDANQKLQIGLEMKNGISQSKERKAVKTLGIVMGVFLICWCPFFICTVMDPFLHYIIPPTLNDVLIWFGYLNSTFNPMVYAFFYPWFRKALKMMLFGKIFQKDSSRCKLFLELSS
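Test system: hTAAR1-expressing CHO RD-HGA16 cells, Gα16-coupled; Probe or stimulus: EC80 β-phenethylamine stimulus; Compound dosing: single nominal final test compound concentration of 3 µM; Timing: 140 s kinetic read after compound, 140 s after agonist; Signal: Fluo-8 calcium-sensitive fluorescence; Measure: % inhibition of agonist calcium response; Controls: DMSO and EC80 PEA controls.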
OX1R antag-1 = OX1R (HCRTR1) antagonists, primary screen, fluorescence, CHO/OX1R cells, Fluo-8 calcium, orexin A; Orexin/Hypocretin receptor type 1 (Homo sapiens), O43613; Fluo-8 calcium fluorescence; inhibition, % at 5 µM; 330,000 compounds, 0.43% hits; AID 434989, 2010;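 active = inhibition above its plate's threshold, mean inhibition of all tested compounds on the plate plus 3 SD, cut at about 37% in these data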;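 note: 0% = orexin A challenge wells and 100% = SB-334867-A antagonist wells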
Target sequence (O43613 whole entry, looked up): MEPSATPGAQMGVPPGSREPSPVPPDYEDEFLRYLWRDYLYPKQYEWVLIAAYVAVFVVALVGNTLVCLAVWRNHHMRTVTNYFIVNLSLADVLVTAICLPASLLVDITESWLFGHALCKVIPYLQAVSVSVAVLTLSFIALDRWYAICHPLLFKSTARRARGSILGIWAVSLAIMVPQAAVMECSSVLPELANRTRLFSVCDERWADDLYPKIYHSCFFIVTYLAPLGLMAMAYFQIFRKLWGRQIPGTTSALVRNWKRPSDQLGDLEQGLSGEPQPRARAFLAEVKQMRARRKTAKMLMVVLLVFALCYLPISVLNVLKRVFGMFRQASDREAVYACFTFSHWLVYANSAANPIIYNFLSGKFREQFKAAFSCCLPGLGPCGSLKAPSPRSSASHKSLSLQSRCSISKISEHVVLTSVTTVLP
TAAR1 agonist = human TAAR1 agonists, primary screen, Fluo-8 calcium fluorescence, CHO RD-HGA16 cells. Trace amine-associated receptor 1 (Homo sapiens), Q96RJ0. vehicle wells 0%, saturating PEA agonist 100%. activation, % at 3 µM. 360,000 compounds, 0.99% hits. AID 624467, 2012;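 active = activation above the mean activation of all test compounds in the run plus 3 SD, cut at about 38% in these data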
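Assay system – CHO-derived RD-HGA16 cells with stable Gα16 and human TAAR1 · Compound dosing – one-point dosing at 3 µM (nominal) · Incubation – 17-24 h seeding, 75 min 37 °C dye, 30 min RT · Measured by – kinetic Fluo-8 calcium fluorescence · Control set – DMSO vehicle as 0%, PEA at EC100 as 100% · Repeats – single well for each compound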
GPR7 antag = GPR7 receptor antagonists, primary screen, cell-based, fluorescence, single concentration | Neuropeptides B/W receptor type 1 (Homo sapiens), P48145 | GPR7-expressing cells, fluorescence antagonist assay | inhibition, % at 4.4 µM | 290,000 compounds, 1.1% hits; in the data active = inhibition above about 16%, passing the limit was not always enough;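 note: cells stimulated with the agonist NPW; 0% = agonist with vehicle and 100% = vehicle without agonist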
OX1R antag-2 = antagonists of human orexin 1 receptor (OX1R); Orexin/Hypocretin receptor type 1 (Homo sapiens), O43613; OX1R-expressing cells, FRET antagonist read-out; inhibition, % at 6.6 µM; 330,000 compounds, 1.8% hits; AID 485270, 2010; in the data active = inhibition mostly above about 38%, no sharp cut-off; inactive = mostly below about 40%;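 note: 0% = agonist challenge alone and 100% = reference antagonist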
TAAR1 ag conf = human TAAR1 agonists, retest of hits, confirmation, Fluo-8 calcium fluorescence, CHO RD-HGA16 cells. activation, % at 3 µM. AID 651783, 2012. 2,400 compounds, 82% hits. scaled: DMSO 0%, maximal phenethylamine 100%. shares compounds with TAAR1 agonist;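 active = activation above a cutoff set at the run's mean compound activation plus 3 SD, cut at about 39% in these data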
Ga16 ag counter = nonselective calcium mobilization agonists, CHO-Ga16 cells, counter-screen for hTAAR1 agonist project, cell-based, fluorescence, CHO-Ga16 parental line; shares compounds with TAAR1 agonist; Fluo-8 calcium fluorescence; normalized to maximal ATP response, DMSO zero; activation, % at 3 µM; 2,400 compounds, 50% hits; AID 651787, 2012;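 active = activation above the run cutoff, the mean activation over all tested wells plus 3 SD, cut at about 12% in these data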;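 note: 0% = DMSO wells and 100% = maximal ATP response on the peak over basal ratio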
TAAR1 desensitize = TAAR1 desensitization by agonist hits, confirmation, counter-screen for TAAR1 agonist project, cell-based, fluorescence, tachyphylaxis | inhibition, % at 3 µM | CHO RD-HGA16 hTAAR1, Fluo-8 calcium, beta-PEA response inhibition | shares compounds with TAAR1 agonist | 2,400 compounds, 46% hits;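 active = inhibition above the run cutoff, the mean inhibition of all test compounds plus 3 SD, cut at about 49% in these data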;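 note: beta-PEA stimulus applied at its EC80; loss of beta-PEA calcium signal after compound pretreatment read as receptor desensitization; 0% = DMSO with beta-PEA at EC80 and 100% = DMSO alone without agonist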
Ga16 nonsel ant = inhibition of ATP-evoked calcium response in CHO-Ga16 cells, counter-screen for TAAR1 agonist project, cell-based, fluorescence; inhibition, % at 3 µM; 2,400 compounds, 39% hits; CHO-Ga16 ATP-induced calcium, Fluo-8 fluorescence; shares compounds with TAAR1 agonist;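 active = inhibition above the plate's mean compound inhibition plus 3 SD, computed per plate, cut at about 22% in these data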;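 note: 0% = EC80 ATP with DMSO and 100% = DMSO wells without ATP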
* marks the source's active call; other numbers are inactive results; x = no result given. A selection: hits, their analogues and other compounds. The true share with any hit is near 4.5%.

SMILES	CHO parental Ca	TAAR1 antag	OX1R antag-1	TAAR1 agonist	GPR7 antag	OX1R antag-2	TAAR1 ag conf	Ga16 ag counter	TAAR1 desensitize	Ga16 nonsel ant
Cc1nc([N+](=O)[O-])c(Br)n1Cc1ccc(Cl)c(Cl)c1	x	36.8	x	51.0*	2.4	x	9.5	4.8	18.1	12.9
N#Cc1ccc(N=c2ssnc2Cl)cc1	9.4	10.8	2.5	47.6*	3.3	0.3	52.8*	44.0*	28.1	25.3*
CS(=O)(=O)c1ccc2nc(NC(=O)C3CC3)sc2c1	-4.2	-32.0	-9.2	0.8	x	21.8	x	x	x	x
CNC(=O)c1ccccc1C1(O)c2ccccc2CCc2ccccc21	x	-18.8	x	0.7	x	x	x	x	x	x
CCOc1ccc(NC(=O)CN(C)C(=O)c2c(C)nn(-c3ccc(F)cc3)c2Cl)cc1OCC	-15.6	-34.4	-20.7	-1.5	x	1.3	x	x	x	x
O=C1CCCC2=C1[C@@]1(O[C@H]3C=CC=CN23)C(=O)N(c2ccccc2)c2ccccc21	x	-20.6	x	1.1	x	x	x	x	x	x
COCC(C)N1C(=O)Cc2c1nc(N)c1c(N)nc(N3CCN(c4ccccc4F)CC3)c(C#N)c21 (stereo not drawn)	-15.7	48.7*	-5.1	52.5*	0.5	35.4	49.0*	24.6*	62.6*	44.6*
COc1ccccc1C(=O)Nc1onc(C)c1C#N	4.7	-1.1	5.5	0.3	-2.0	6.9	x	x	x	x
O=C(Nc1ncc([N+](=O)[O-])s1)C1CC(=O)N(c2ccc(F)cc2)C1 (stereo not drawn)	15.7	13.6	-17.4	15.3	0.5	25.8	x	x	x	x
COC(=O)C(CCCCN1C(=O)C2C3C=CC(C3)C2C1=O)N1C(=O)C2C3C=CC(C3)C2C1=O (stereo not drawn)	-12.4	4.5	-10.6	19.8	-7.1	12.4	x	x	x	x
CCOC(=O)c1ccc(NC(=O)c2ncn3c2C(=O)NC[C@H]3C)cc1	x	1.9	x	0.1	x	x	x	x	x	x
O=C(N[C@@H](Cc1cccnc1)C(=O)N1CCC[C@H]1C(=O)NCCc1ccccc1Cl)c1cccs1	x	47.6	x	47.7*	x	x	81.9*	4.3	84.2*	4.1
CCC(C)(C(=O)NC1CCCC1)N(Cc1cccs1)C(C)=O (stereo not drawn)	-3.5	1.1	-17.8	0.5	-9.9	16.9	x	x	x	x
CCn1c(SCC(=O)c2ccc(Cl)cc2)nnc1-c1cccs1	-2.9	-5.9	-4.0	14.8	9.8	29.6	x	x	x	x
CC(Oc1cccc(Br)c1)C(=O)N1CCCN(C)CC1 (stereo not drawn)	-8.4	-28.2	-22.4	-0.2	-21.9	24.6	x	x	x	x
O=C1NCCN1CCNc1nc(NCc2ccccc2)nc2ccsc12	x	99.7*	x	89.0*	x	x	95.1*	66.2*	105.8*	93.0*
N/C(=N\N=C/c1ccc(F)cc1)N/N=C\c1ccc(F)cc1	27.2	62.6*	-8.0	70.1*	20.2	10.0	80.6*	4.1	76.8*	2.0
CC(C)CC(N)c1csc(NC(=O)C(c2ccccc2)c2ccccc2)n1 (stereo not drawn)	x	66.2*	x	74.9*	x	x	75.2*	33.6*	72.7*	50.1*
CCOc1cccc(-c2c(C(=O)N/N=C/c3cccs3)nnn2-c2nonc2N)c1	-11.6	20.7	-7.7	110.1*	-5.5	7.9	91.4*	55.2*	38.2	21.1
Cc1cc(C(=O)N2CCC2(C)C(=O)NS(=O)(=O)c2cccc(OC(F)F)c2)nn1C (stereo not drawn)	x	-17.7	x	1.5	x	x	x	x	x	x
COc1nccnc1NS(=O)(=O)c1ccc(NC(=O)c2cccc(C)c2)cc1	-7.4	2.6	-3.9	7.5	-9.1	4.1	x	x	x	x
O=C(NCCc1ccccc1Cl)[C@@H]1CCCN1C(=O)[C@H](Cc1cccnc1)NC(=O)N1CCOCC1	x	10.9	x	48.7*	x	x	77.0*	0.0	45.9	4.7
COc1cccc(NC(=O)N2CCc3ccccc3C2)c1	-2.0	-0.6	-20.2	46.5*	2.1	11.3	52.9*	1.2	13.6	10.2
CC(=O)Nc1cnc(-c2cc(C)c(O)c(C)c2)cn1	x	-6.7	x	1.4	x	x	x	x	x	x
C#CC1(O)CCC2C3CCC4=Cc5oncc5CC4(C)C3CCC21C (stereo not drawn)	x	64.6*	x	51.4*	x	x	62.1*	31.2*	69.7*	34.9*
Cc1nc(C(F)(F)F)c(C(=O)N/N=C(\N)c2ccccn2)s1	-9.3	-11.2	-1.1	1.9	3.8	18.0	x	x	x	x
Cc1[nH]c2ccccc2c1C(=O)CN1C(=O)NC(C)(c2ccc(Cl)cc2Cl)C1=O (stereo not drawn)	23.0	55.2*	34.4	70.2*	62.1*	13.3	75.2*	38.5*	64.2*	47.7*
CC(=O)Nc1ccc(NC(=O)C(=O)NCC(c2ccco2)N2CCc3ccccc3C2)cc1 (stereo not drawn)	48.9*	15.8	16.7	77.5*	x	18.6	92.5*	3.6	36.1	6.8
Nc1nc(N)nc(-c2ccccc2)n1	-6.8	-2.9	-0.4	3.2	-3.4	6.3	x	x	x	x
